ChEMBL document CHEMBL5724801, “EUbOPEN Chemogenomics Library - Multiplex” (2024)
Where “and” joins values, the source holds several entries; their conditions need not be identical. Equal entries are not always repeated.

System: U2OS
Assay: Multiplex assay against U2OS
Type: toxicity, cell-based
Details: human
Summary of the method: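 Four dyes were applied at seeding to live cells: Hoechst33342, BioTracker Green Microtubule Cytoskeleton Dye, MitoTracker Red and Annexin V Alexa Fluor 680. Imaging after compound addition used a CQ1 microscope at 37°C and 5% CO2. CellPathfinder machine-learning gating then sorted cells into Hoechst high-intensity objects or normal cells, normal cells into healthy, pyknosed or fragmented nuclei, and pyknosed cells into mitotic or apoptotic, with tubulin, mitochondrial-mass and membrane-permeability phenotypes given as per cents of healthy-nucleus cells.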

[1] = 12 h, 1 µM, compound concentration 1 uM
[2] = 12 h, 10 µM, compound concentration 10 uM
[3] = 24 h, 1 µM, compound concentration 1 uM
[4] = 24 h, 10 µM, compound concentration 10 uM
[5] = 48 h, 1 µM, compound concentration 1 uM
[6] = 48 h, 10 µM, compound concentration 10 uM

## COCCNc1cc(NC(=O)N2CCCc3cc(CN4CCOCC4=O)c(C=O)nc32)ncc1C#N
[1]
  Population Apoptotic (%): 30.77% and 39.13%
  Population Fragmented Nuclei (%): 2.11% and 3.05%
  Population Healthy Nuclei (%): 87.63% and 82.93%
  Population Hoechst High Intensity Objects (%): 0%
  Population Membrane Permeable-Phenotype (%): 0.6% and 5.15%
  Population Mitochondria Different-Phenotype (%): 0% and 8.82%
  Population Mitotic Cells (%): 69.23% and 60.87%
  Population Normal (%): 100%
  Population Pyknosed Nuclei (%): 10.26% and 14.02%
  Population Tubulin-Different-Phenotype (%): 0.6% and 0%
  Total Cell Count: 380 and 164
[2]
  Population Apoptotic (%): 46.15% and 40%
  Population Fragmented Nuclei (%): 0.86% and 7.8%
  Population Healthy Nuclei (%): 91.64% and 78.01%
  Population Hoechst High Intensity Objects (%): 0%
  Population Membrane Permeable-Phenotype (%): 1.57% and 1.82%
  Population Mitochondria Different-Phenotype (%): 0.31% and 6.36%
  Population Mitotic Cells (%): 53.85% and 60%
  Population Normal (%): 100%
  Population Pyknosed Nuclei (%): 7.49% and 14.18%
  Population Tubulin-Different-Phenotype (%): 1.26% and 0.91%
  Total Cell Count: 347 and 141
[3]
  Population Apoptotic (%): 29.17% and 39.13%
  Population Fragmented Nuclei (%): 2.21% and 0.97%
  Population Healthy Nuclei (%): 88.93% and 87.92%
  Population Hoechst High Intensity Objects (%): 0%
  Population Membrane Permeable-Phenotype (%): 1.66% and 3.85%
  Population Mitochondria Different-Phenotype (%): 0% and 4.95%
  Population Mitotic Cells (%): 70.83% and 60.87%
  Population Normal (%): 100%
  Population Pyknosed Nuclei (%): 8.86% and 11.11%
  Population Tubulin-Different-Phenotype (%): 1.04% and 0.55%
  Total Cell Count: 542 and 207
[4]
  Population Apoptotic (%): 54.55% and 40.91%
  Population Fragmented Nuclei (%): 1.52% and 9.32%
  Population Healthy Nuclei (%): 91.34% and 77.02%
  Population Hoechst High Intensity Objects (%): 0%
  Population Membrane Permeable-Phenotype (%): 0.95% and 2.42%
  Population Mitochondria Different-Phenotype (%): 0% and 9.68%
  Population Mitotic Cells (%): 45.45% and 59.09%
  Population Normal (%): 100%
  Population Pyknosed Nuclei (%): 7.14% and 13.66%
  Population Tubulin-Different-Phenotype (%): 0.95% and 1.61%
  Total Cell Count: 462 and 161
[5]
  Population Apoptotic (%): 32.88% and 50%
  Population Fragmented Nuclei (%): 2.93% and 2.02%
  Population Healthy Nuclei (%): 89.69% and 90.49%
  Population Hoechst High Intensity Objects (%): 0%
  Population Membrane Permeable-Phenotype (%): 1.01% and 2.23%
  Population Mitochondria Different-Phenotype (%): 0.23% and 5.1%
  Population Mitotic Cells (%): 67.12% and 50%
  Population Normal (%): 100%
  Population Pyknosed Nuclei (%): 7.38% and 7.49%
  Population Tubulin-Different-Phenotype (%): 0.56% and 1.27%
  Total Cell Count: 989 and 347
[6]
  Population Apoptotic (%): 38.46% and 32.14%
  Population Fragmented Nuclei (%): 3.01% and 6.33%
  Population Healthy Nuclei (%): 86.02% and 81.86%
  Population Hoechst High Intensity Objects (%): 0%
  Population Membrane Permeable-Phenotype (%): 1.4% and 3.09%
  Population Mitochondria Different-Phenotype (%): 0.14% and 6.19%
  Population Mitotic Cells (%): 61.54% and 67.86%
  Population Normal (%): 100%
  Population Pyknosed Nuclei (%): 10.96% and 11.81%
  Population Tubulin-Different-Phenotype (%): 1.68% and 1.03%

## FC(F)(F)c1ccccc1-c1cc(C(F)(F)F)c2[nH]c(C3=NOC4(CCCCC4)C3)nc2c1
[1]
  Population Apoptotic (%): 48.57% and 27.27%
  Population Fragmented Nuclei (%): 2.24% and 1.95%
  Population Healthy Nuclei (%): 87.96% and 83.77%
  Population Hoechst High Intensity Objects (%): 0%
  Population Membrane Permeable-Phenotype (%): 1.91% and 5.43%
  Population Mitochondria Different-Phenotype (%): 0.32% and 6.98%
  Population Mitotic Cells (%): 51.43% and 72.73%
  Population Normal (%): 100%
  Population Pyknosed Nuclei (%): 9.8% and 14.29%
  Population Tubulin-Different-Phenotype (%): 0.96% and 0%
  Total Cell Count: 357 and 154
[2]
  Population Apoptotic (%): 51.92% and 25%
  Population Fragmented Nuclei (%): 1.81% and 6.56%
  Population Healthy Nuclei (%): 82.53% and 69.4%
  Population Hoechst High Intensity Objects (%): 0%
  Population Membrane Permeable-Phenotype (%): 18.61% and 23.62%
  Population Mitotic Cells (%): 48.08% and 75%
  Population Normal (%): 100%
  Population Pyknosed Nuclei (%): 15.66% and 24.04%
  Population Tubulin-Different-Phenotype (%): 21.17% and 11.81%
  Total Cell Count: 332 and 183
[3]
  Population Apoptotic (%): 53.33% and 54.17%
  Population Fragmented Nuclei (%): 0.65% and 0%
  Population Healthy Nuclei (%): 89.61% and 86.59%
  Population Hoechst High Intensity Objects (%): 0%
  Population Membrane Permeable-Phenotype (%): 1.69% and 5.16%
  Population Mitochondria Different-Phenotype (%): 0.24% and 8.39%
  Population Mitotic Cells (%): 46.67% and 45.83%
  Population Normal (%): 100%
  Population Pyknosed Nuclei (%): 9.74% and 13.41%
  Population Tubulin-Different-Phenotype (%): 1.93% and 0.65%
  Total Cell Count: 462 and 179
[4]
  Population Apoptotic (%): 41.86% and 43.75%
  Population Fragmented Nuclei (%): 2.02% and 5.56%
  Population Healthy Nuclei (%): 76.26% and 70.2%
  Population Hoechst High Intensity Objects (%): 0%
  Population Mitotic Cells (%): 58.14% and 56.25%
  Population Normal (%): 100%
  Population Pyknosed Nuclei (%): 21.72% and 24.24%
  Population Tubulin-Different-Phenotype (%): 24.17% and 12.95%
  Total Cell Count: 396 and 198
[5]
  Population Apoptotic (%): 45.78% and 50%
  Population Fragmented Nuclei (%): 2.67% and 2.11%
  Population Healthy Nuclei (%): 87.27% and 85.96%
  Population Hoechst High Intensity Objects (%): 0.12% and 0%
  Population Membrane Permeable-Phenotype (%): 0.69% and 1.63%
  Population Mitochondria Different-Phenotype (%): 0.28% and 8.16%
  Population Mitotic Cells (%): 54.22% and 50%
  Population Normal (%): 99.88% and 100%
  Population Pyknosed Nuclei (%): 10.06% and 11.93%
  Population Tubulin-Different-Phenotype (%): 1.53% and 0.82%
  Total Cell Count: 826 and 285
[6]
  Population Apoptotic (%): 40.68% and 58.46%
  Population Fragmented Nuclei (%): 3.58% and 4.76%
  Population Healthy Nuclei (%): 78.04% and 69.44%
  Population Hoechst High Intensity Objects (%): 0%
  Population Mitotic Cells (%): 59.32% and 41.54%
  Population Normal (%): 100%
  Population Pyknosed Nuclei (%): 18.38% and 25.79%
  Population Tubulin-Different-Phenotype (%): 19.56% and 20.57%
  Total Cell Count: 642 and 252
